CHO parental Ca = ATP-evoked calcium signal inhibitors, parental CHO, primary screen, counter-screen for OX1R antagonist project, cell-based, fluorescence, Fluo-8 calcium dye; parental CHO-K1, ATP-induced calcium, Fluo-8 fluorescence; 330,000 tested, 0.63% active; inhibition, % at 5.6 µM; AID 463079, 2010;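 active means inhibition above that plate's mean sample inhibition plus 3 SD, cut at about 26% in these data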;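 further: 0% = ATP-challenged DMSO wells and 100% = DMSO wells without ATP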
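Measured by: calcium-sensitive Fluo-8 fluorescence / Test system: CHO parental line / Controls: ATP-challenged DMSO wells low, unchallenged DMSO wells high / Measure: % inhibition / Compound: single nominal dose of 5.6 µM per compound / Replicates: single well per compound, no replicates / Reagent: ATP as calcium-mobilizing challenge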
TAAR1 agonist = human TAAR1 agonists, primary screen, Fluo-8 calcium fluorescence, CHO RD-HGA16 cells. AID 624467, 2012. Trace amine-associated receptor 1 (Homo sapiens), Q96RJ0. vehicle wells 0%, saturating PEA agonist 100%. activation, % at 3 µM. 360,000 tested, 0.99% active;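 active means activation above the mean activation of all test compounds in the run plus 3 SD, cut at about 38% in these data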
Target sequence (Q96RJ0 whole entry, looked up): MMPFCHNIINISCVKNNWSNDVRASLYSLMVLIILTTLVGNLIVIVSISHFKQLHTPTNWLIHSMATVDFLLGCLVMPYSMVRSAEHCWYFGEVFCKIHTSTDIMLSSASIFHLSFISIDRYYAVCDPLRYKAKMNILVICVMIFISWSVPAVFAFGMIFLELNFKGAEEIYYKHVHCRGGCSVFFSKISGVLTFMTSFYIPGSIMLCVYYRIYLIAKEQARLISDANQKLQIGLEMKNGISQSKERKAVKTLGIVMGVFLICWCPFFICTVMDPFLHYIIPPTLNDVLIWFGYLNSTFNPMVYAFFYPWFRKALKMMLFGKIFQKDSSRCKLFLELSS
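Signal – calcium-sensitive Fluo-8 signal, excitation 470-495, emission 515-575 nm · System – RD-HGA16 (CHO) cells co-expressing Gα16 and hTAAR1 · Incubation – 17-24 h seeding, 75 min 37 °C dye, 30 min RT · Compound dosing – 3 µM single concentration · Repeats – no replicates (n 1)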
OX1R antag-1 = antagonists of human orexin 1 receptor (OX1R). OX1R-expressing cells, FRET antagonist read-out. 330,000 tested, 1.8% active. Orexin/Hypocretin receptor type 1 (Homo sapiens), O43613. inhibition, % at 6.6 µM; in the data active means inhibition mostly above about 38%, no sharp cut-off; inactive means mostly below about 40%;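 further: 0% = agonist challenge alone and 100% = reference antagonist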
TAAR1 antag = human TAAR1 antagonists, primary screen, Fluo-8 calcium fluorescence, CHO RD-HGA16 cells; antagonist; 360,000 tested, 1.5% active; inhibition, % at 3 µM; Trace amine-associated receptor 1 (Homo sapiens), Q96RJ0;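 active means inhibition above a per-plate cutoff, the mean inhibition of test compounds on that plate plus 3 SD, cut at about 49% in these data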;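 further: 0% = DMSO plus EC80 beta-PEA response and 100% = DMSO alone without agonist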
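Test system: CHO RD-HGA16 cells bearing hTAAR1 | Reagent: β-PEA, EC80 | Compound dosing: 3 µM, single point | Schedule: Dye loading 75 min at 37 °C, then 30 min room temperature | Signal: Calcium fluorescence with Fluo-8 | Evaluation: Percent inhibition of PEA-evoked calcium signal, max/basal emission ratio | Control set: DMSO-only wells and EC80 β-PEA-stimulated wells | Repeats: Singlicate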
OX1R antag-2 = OX1R (HCRTR1) antagonists, primary screen, fluorescence, CHO/OX1R cells, Fluo-8 calcium, orexin A | Fluo-8 calcium fluorescence | inhibition, % at 5 µM | Orexin/Hypocretin receptor type 1 (Homo sapiens), O43613 | 330,000 tested, 0.43% active;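 active means inhibition above its plate's threshold, mean inhibition of all tested compounds on the plate plus 3 SD, cut at about 37% in these data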;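 further: 0% = orexin A challenge wells and 100% = SB-334867-A antagonist wells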
GPR7 antagonist = GPR7 receptor antagonists, primary screen, cell-based, fluorescence, single concentration; Neuropeptides B/W receptor type 1 (Homo sapiens), P48145; GPR7-expressing cells, fluorescence antagonist assay; inhibition, % at 4.4 µM; 290,000 tested, 1.1% active; in the data active means inhibition above about 16%, passing the limit was not always enough;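 further: cells stimulated with the agonist NPW; 0% = agonist with vehicle and 100% = vehicle without agonist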
Target sequence (P48145 whole entry, looked up): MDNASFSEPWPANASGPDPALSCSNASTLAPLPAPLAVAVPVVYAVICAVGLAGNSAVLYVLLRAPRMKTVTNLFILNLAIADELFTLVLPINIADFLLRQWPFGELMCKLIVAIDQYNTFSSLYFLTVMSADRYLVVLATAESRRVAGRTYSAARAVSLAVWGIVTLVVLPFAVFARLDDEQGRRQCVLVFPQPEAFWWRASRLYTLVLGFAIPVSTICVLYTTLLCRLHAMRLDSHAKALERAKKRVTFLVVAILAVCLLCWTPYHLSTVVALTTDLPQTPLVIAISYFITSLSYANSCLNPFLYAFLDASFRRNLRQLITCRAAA
Active calls of the source: *. Most compounds without a hit are left out; they make up all but 4.6% or so of the library.

O=C(Cn1cc(COC(=O)c2c3ccccc3cc3ccccc23)nn1)c1ccc(O)cc1 was read as TAAR1 agonist 3 and TAAR1 antag 4.
Screening COc1ccc(-c2cn3cc(C)ccc3n2)cc1Br returned CHO parental Ca -21, TAAR1 agonist 4, OX1R antag-1 45, TAAR1 antag -10, OX1R antag-2 -13 and GPR7 antagonist 7.
`CCN(CC)C(=O)CSc1nnc2nnc3cc(OC)ccc3n12` gave CHO parental Ca -12, TAAR1 agonist 1, OX1R antag-1 76*, TAAR1 antag -20, OX1R antag-2 -6 and GPR7 antagonist -5.
Cc1ccc(S(=O)(=O)N(C)c2ccc3c(c2)C(=O)c2ccccc2-3)cc1 was read as TAAR1 agonist 5 and TAAR1 antag -9.
CCOC(=O)c1ccc(NC(=O)N2CCc3ccccc32)cc1 was read as CHO parental Ca -17, TAAR1 agonist 6, OX1R antag-1 19, TAAR1 antag 9, OX1R antag-2 -22 and GPR7 antagonist -6.
Screening COc1ccccc1CN1C(=O)[C@@H]2Cc3c([nH]c4ccccc34)C(C)(C)N2C1=O returned CHO parental Ca -11, TAAR1 agonist 13, OX1R antag-1 16, TAAR1 antag 24 and OX1R antag-2 0.
CCCN1C=CC(=C/C=C(\C#N)C(=O)OCC)C=C1 was read as CHO parental Ca 33*, OX1R antag-1 73*, OX1R antag-2 36 and GPR7 antagonist 8.
Screening O=c1c(-c2nnc(SCc3ccc(Cl)cc3Cl)o2)cccn1Cc1ccccc1 returned CHO parental Ca 43*, TAAR1 agonist 6, OX1R antag-1 52*, TAAR1 antag 10, OX1R antag-2 49* and GPR7 antagonist -5.
For COc1ccc(OC)c2sc(N3CCN(C(=O)c4ccc([N+](=O)[O-])s4)CC3)nc12 the results were CHO parental Ca 4, TAAR1 agonist 6, OX1R antag-1 46*, TAAR1 antag 21 and OX1R antag-2 1.
`O=c1[nH]c2ccccc2[nH]c1=O` gave CHO parental Ca -6, TAAR1 agonist -1, OX1R antag-1 22, TAAR1 antag -1, OX1R antag-2 -3 and GPR7 antagonist -7.
O=C(CSc1n[nH]c(-c2ccccc2)n1)c1ccc(O)c(O)c1 was read as CHO parental Ca 4, TAAR1 agonist 11, OX1R antag-1 15, TAAR1 antag 2, OX1R antag-2 -20 and GPR7 antagonist 21*.
For CC(Sc1nc(N)cc(N)n1)C(=O)NCCC1=CCCCC1 (stereo unspecified) the results were CHO parental Ca -8, TAAR1 agonist 38*, OX1R antag-1 -1, TAAR1 antag 15 and OX1R antag-2 -7.
COC(=O)N/N=C/c1ccc([N+](=O)[O-])o1 was read as CHO parental Ca -7, TAAR1 agonist 6, OX1R antag-1 56*, TAAR1 antag -7, OX1R antag-2 -13 and GPR7 antagonist -19.
Screening CC(=O)c1c(C)nc2nonc2c1N returned CHO parental Ca 8, TAAR1 agonist 5, OX1R antag-1 76*, TAAR1 antag 0, OX1R antag-2 -1 and GPR7 antagonist -6.
Screening CC1Cc2ccccc2N1C(=O)c1cccnc1 (stereo unspecified) returned CHO parental Ca -7, TAAR1 agonist 5, OX1R antag-1 10, TAAR1 antag 20, OX1R antag-2 0 and GPR7 antagonist -8.
O=C(Nc1ccccc1Cc1ccccc1)c1ccccc1NS(=O)(=O)c1ccc(Cl)s1 was read as CHO parental Ca 24, TAAR1 agonist 4, OX1R antag-1 77*, TAAR1 antag 33, OX1R antag-2 28 and GPR7 antagonist 18.
For CCc1cccc2c(C(=O)COC(=O)c3ccc([N+](=O)[O-])s3)c[nH]c12 the results were CHO parental Ca 22, TAAR1 agonist 22, OX1R antag-1 30, TAAR1 antag 42, OX1R antag-2 4 and GPR7 antagonist 5.
OC(CNc1ccccc1)COc1ccc(OCC(O)CNc2ccccc2)cc1 (stereo unspecified) was read as CHO parental Ca 50*, TAAR1 agonist 27, OX1R antag-1 40, TAAR1 antag 34, OX1R antag-2 40 and GPR7 antagonist 24.
Cc1ccc2c(c1)N(C(=O)CCC(=O)N1CCN(c3cccc(C)c3C)CC1)CCO2 was read as CHO parental Ca -24, TAAR1 agonist -2, OX1R antag-1 40*, TAAR1 antag 27, OX1R antag-2 -28 and GPR7 antagonist -2.
Screening Cc1ccc(S(=O)(=O)/N=C2/NC(=O)/C(=C/c3ccncc3)S2)cc1 returned CHO parental Ca -10, TAAR1 agonist 0, OX1R antag-1 6, TAAR1 antag 13, OX1R antag-2 -9 and GPR7 antagonist 0.
CCc1noc(C)c1C(=O)N1CCN(c2cccc(Cl)c2)CC1 was read as TAAR1 agonist 2 and TAAR1 antag -19.
For O=C(COc1cc2oc(=O)cc(-c3ccccc3)c2cc1Cl)NCCN1CCOCC1 the results were CHO parental Ca -14, TAAR1 agonist 6, OX1R antag-1 49*, TAAR1 antag -8, OX1R antag-2 7 and GPR7 antagonist -16.
N#CC1=C2SCC(O)(c3ccccc3)N2C(=O)CC1c1ccccc1 (stereo unspecified) was read as CHO parental Ca -20, TAAR1 agonist 11, OX1R antag-1 16, TAAR1 antag 25, OX1R antag-2 -2 and GPR7 antagonist 17*.
`O=C(NCCc1ccccc1)c1c(F)c(F)c(F)c(F)c1F` gave CHO parental Ca -2, TAAR1 agonist 4, OX1R antag-1 12, TAAR1 antag 6, OX1R antag-2 -10 and GPR7 antagonist -11.
For O=C1Nc2ccc(Cl)cc2[C@@](C#CC2CC2)(C(F)(F)F)O1 the results were CHO parental Ca 48*, OX1R antag-1 20, OX1R antag-2 14 and GPR7 antagonist -24.
For COc1cccc(CC(=O)Nc2nc(-c3ccc(F)c(F)c3)cs2)c1 the results were CHO parental Ca -10, TAAR1 agonist 4, OX1R antag-1 8, TAAR1 antag 52*, OX1R antag-2 -20 and GPR7 antagonist 17.
Screening Cc1ccc(S(=O)(=O)N2CCN(C(=O)CN3C(=O)c4ccc([N+](=O)[O-])cc4C3=O)CC2)cc1C returned CHO parental Ca -10, TAAR1 agonist 14, OX1R antag-1 5, TAAR1 antag 6 and OX1R antag-2 -9.
CCCCCOc1ccc(C(=O)CCC(=O)NNC(=O)c2ccncc2)cc1 was read as TAAR1 agonist 2 and TAAR1 antag -15.
For COc1cc(-c2cnc3c(NC(C)=O)cc(-c4ccccc4CN(C)C)cn23)cc(OC)c1OC the results were TAAR1 agonist 0 and TAAR1 antag -12.
